# Columns and labels:
# HUVEC = test: Antiangiogenic activity against HUVECs by Brdu incorporation assay; type: functional, cell-based; details: Homo sapiens
# Procedure, shortened: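 After overnight attachment they were washed with PBS and held 24 h without growth factor (EBM, 2% FBS). They were then given increasing drug concentrations in EBM with 2% FBS plus 10 ng/mL bFGF for 48 h at 37 °C. Proliferation was read by BrdU ELISA.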
# MCF7 = test: Estrogenic activity in human MCF7 cells assessed as stimulation of cell proliferation relative to 2-methoxyestradiol; type: functional
# Procedure, shortened: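 MCF-7 were kept in DMEM/F12 with 10% FBS, seeded at 20–30,000 cells/well, adhered overnight and counted. After a PBS wash they were starved 3 days in phenol red-free IMEM with 2% charcoal-dextran-stripped FBS. Increasing concentrations were given, with medium renewed every 2–3 days. Cells were Coulter-counted after 8 or 10 days, in triplicate, and expressed as stimulation index relative to 2ME2 (1.00).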
# [1] = system: MDA-MB-231 (Homo sapiens); test: Antiproliferative activity against human MDA-MB-231 cells by Brdu incorporation assay
# [2] = Antiproliferative activity against human U87MG cells by Brdu incorporation assay; type: functional, cell-based, U-87MG ATCC; details: U-87 MG
# Procedure, shortened: (§1)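 Cells were grown in DMEM with 10% FBS, 2 mM L-glutamine and penicillin/streptomycin. They were seeded at 2000 cells/well, attached overnight, then exposed to increasing compound concentrations for 48 h. DNA synthesis was read by a colorimetric BrdU ELISA. Each condition was run in triplicate, with at least two experiments, reported as the mean ± SD of independent experiments.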
# PC-3 = test: Antiproliferative activity against human PC3 cells by Brdu incorporation assay; type: functional, cell-based; procedure, shortened: as §1
# [3] = Metabolic stability in human liver microsomes assessed as compound remaining at 5 uM after 15 mins by LCMS analysis relative to 0 mins; type: ADME, Microsome; details: read-out: Stability
# Procedure, shortened: (§2)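 Human liver microsomes were incubated in 50 mM tris pH 7.5 with 10 mM MgCl2, 2 mM UDPGA, 25 µg alamethicin/mg microsomal protein and 5 µM compound. Aliquots at 0, 15, 30 and 60 min were quenched in acetonitrile with internal standard. Samples were analysed by C18 LCMS in negative ion mode as % remaining versus 0 min. Controls were BSA without microsomes, and incubations lacking UDPGA.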
# [4] = Metabolic stability in human liver microsomes assessed as compound remaining at 5 uM after 30 mins by LCMS analysis relative to 0 mins; type: ADME, Microsome; details: read-out: Stability; procedure, shortened: as §2
# [5] = Metabolic stability in human liver microsomes assessed as compound remaining at 5 uM after 60 mins by LCMS analysis relative to 0 mins; type: ADME, Microsome; details: read-out: Stability; procedure, shortened: as §2
SMILES,IC50 [1] [µM],IC50 (PC-3) [µM],"remaining at 0.25 h, 5 µM [3] [%]","remaining at 0.5 h, 5 µM [4] [%]","remaining at 1 h, 5 µM [5] [%]",IC50 (HUVEC) [µM],fold change (FC) (MCF7),IC50 [2] [µM]
COc1cc2c(cc1O)CC[C@@H]1[C@@H]2CC[C@]2(C)[C@@H](O)CC[C@@H]12 [2-METHOXYESTRADIOL],1,2.65,58,29,9.4,,,8.54
CN(C)c1cc2c(cc1O)CC[C@@H]1[C@@H]2CC[C@]2(C)CCC[C@@H]12.Cl,39.3,26,,,,7.43,2.17,34.2
CCCC[C@H]1CC[C@H]2[C@@H]3CCc4cc(O)c(OC)cc4[C@H]3CC[C@]12C,33.5,28.8,,,,12.6,0.59,21.1
C[C@@]12CCC[C@H]1[C@@H]1CCc3cc(O)c(NC=O)cc3[C@H]1CC2,24.6,26,101,86,68,6.8,1.71,42.9
CNc1cc2c(cc1O)CC[C@@H]1[C@@H]2CC[C@]2(C)CCC[C@@H]12,26.8,22.8,,,,4.11,1.22,22.3
COc1cc2c(cc1O)CC[C@@H]1[C@@H]2CC[C@]2(C)/C(=N/NS(=O)(=O)c3ccc(C)cc3)CC[C@@H]12,72.5,27.2,,,,7.95,0.43,27.3
C[C@@]12CCC[C@H]1[C@@H]1CCc3cc(O)c(N=[N+]=[N-])cc3[C@H]1CC2,7.12,,,,,2.83,2.04,
C[C@@]12CCC[C@H]1[C@@H]1CCc3cc(O)ccc3[C@H]1CC2,41.3,22,,,,8.22,1.91,22.1
COc1cc2c(cc1O)CC[C@@H]1[C@@H]2CC[C@]2(C)CCC[C@@H]12,2.2,8.49,94,101,117,1.32,0.24,7.59
CCCC=C1CC[C@H]2[C@@H]3CCc4cc(O)c(OC)cc4[C@H]3CC[C@]12C,14,,,,,3.47,0.51,
C[C@@]12CCC[C@H]1[C@@H]1CCc3cc(O)c(N)cc3[C@H]1CC2,> 100,> 80,,,,60.1,1.49,> 100

# Further lines, with some results ahead:
IC50 [1] [µM],IC50 (PC-3) [µM],"remaining at 0.25 h, 5 µM [3] [%]","remaining at 0.5 h, 5 µM [4] [%]","remaining at 1 h, 5 µM [5] [%]",SMILES,IC50 (HUVEC) [µM],fold change (FC) (MCF7),IC50 [2] [µM]
7.89,,,,,CCC=C1CC[C@H]2[C@@H]3CCc4cc(O)c(OC)cc4[C@H]3CC[C@]12C,3.23,0.47,
0.73,0.62,,,,COc1cc2c(cc1O)CC[C@@H]1[C@@H]2CC[C@]2(C)C=CC[C@@H]12,0.71,0.3,0.88
> 100,> 100,,,,COc1cc2c(cc1O)CC[C@@H]1[C@@H]2CC[C@]2(C)C(C(=O)O)CC[C@@H]12 (stereo not given in full),35.9,,> 100
9.77,13.8,32,30,9,COc1cc2c(cc1O)CC[C@@H]1[C@@H]2CC[C@]2(C)[C@@H](N)CC[C@@H]12,13.4,0.19,19
95.3,85.4,,,,CCC[C@H]1CC[C@H]2[C@@H]3CCc4cc(O)c(OC)cc4[C@H]3CC[C@]12C,40.8,0.69,87.9
0.58,,75,75,0.8,CC=C1CC[C@H]2[C@@H]3CCc4cc(O)c(OC)cc4[C@H]3CC[C@]12C,0.26,0.89,
0.24,,76,67,5.8,C=C1CC[C@H]2[C@@H]3CCc4cc(O)c(OC)cc4[C@H]3CC[C@]12C,0.19,0.89,
17.8,23.4,,,,COc1cc2c(cc1O)CC[C@@H]1[C@@H]2CC[C@]2(C)[C@@H](NC(C)C)CC[C@@H]12,18.8,0.11,49.2
48.1,8.7,91,76,72,CC[C@H]1CC[C@H]2[C@@H]3CCc4cc(O)c(OC)cc4[C@H]3CC[C@]12C,3.63,0.49,12.8
3.33,6.46,67,57,47,COc1cc2c(cc1O)CC[C@@H]1[C@@H]2CC[C@]2(C)[C@@H](C)CC[C@@H]12,2.4,0.89,9.39
2.51,21.5,,,,COc1cc2c(cc1O)CC[C@@H]1[C@@H]2CC[C@]2(C)C(C(N)=O)CC[C@@H]12 (stereo not given in full),4.55,,11.2
8.68,8.11,,,,COc1cc2c(cc1O)CC[C@@H]1[C@@H]2CC[C@]2(C)/C(=N/O)CC[C@@H]12,4.27,1.22,9.4
